Assay outcomes (PubChem)
GSK3beta inhib – human GSK3beta kinase inhibitors, primary screen, biochemical, cell-free homogeneous, HTS; GST-GSK3beta kinase, ADP-Glo luminescence, 60 min; active compounds read low; activity score (negative = inhibition), % at 10 µM; Glycogen synthase kinase-3 beta (Homo sapiens), P49841; 300,000 tested, 0.038% active;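 active means more than half of replicate wells score below -50%, meaning over 50% inhibition versus plate controls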;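 further: 0% = median DMSO wells and -100% = median GW8510 positive control wells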
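Test system: GST-tagged human GSK3beta kinase, cell-free; evaluation: activity score scaled between in-plate DMSO and GW8510 controls; measured by: ADP-Glo luminescence; incubation: 60 min reaction, RT; benchmarks: DMSO and 20 µM GW8510; reagent: peptide substrate plus 25 µM ATP (final); medium: Tris/MgCl2 kinase buffer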
GSK3A inh – blockers of GSK3A enzyme activity – biochemical, luminescence, cell-free homogeneous, HTS, primary screen. 320,000 tested, 0.1% active. AID 2650, 2010. inhibition, % at 10 µM. Glycogen synthase kinase-3 alpha (Homo sapiens), P49840. GSK-3 alpha kinase, ADP-Glo luminescence, 60 min;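 active means more than half of replicates show inhibition above 20%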;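 further: GST-tagged GSK-3 alpha with peptide substrate and 25 µM ATP; 0% = DMSO neutral wells and 100% = GW8510 positive control wells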
STK33 kinase inh – inhibitors of purified STK33 kinase, primary screen, biochemical, ADP-Glo luminescence, homogeneous, cell-free; Serine/threonine-protein kinase 33 (Homo sapiens), Q9BYT3; inhibition, % at 10 µM; 320,000 tested, 0.073% active; MBP phosphorylation;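 active means inhibition at or above 25%, using the most active replicate where run in duplicate; inactive means inhibition below 25%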
Target sequence (Q9BYT3 whole entry, looked up): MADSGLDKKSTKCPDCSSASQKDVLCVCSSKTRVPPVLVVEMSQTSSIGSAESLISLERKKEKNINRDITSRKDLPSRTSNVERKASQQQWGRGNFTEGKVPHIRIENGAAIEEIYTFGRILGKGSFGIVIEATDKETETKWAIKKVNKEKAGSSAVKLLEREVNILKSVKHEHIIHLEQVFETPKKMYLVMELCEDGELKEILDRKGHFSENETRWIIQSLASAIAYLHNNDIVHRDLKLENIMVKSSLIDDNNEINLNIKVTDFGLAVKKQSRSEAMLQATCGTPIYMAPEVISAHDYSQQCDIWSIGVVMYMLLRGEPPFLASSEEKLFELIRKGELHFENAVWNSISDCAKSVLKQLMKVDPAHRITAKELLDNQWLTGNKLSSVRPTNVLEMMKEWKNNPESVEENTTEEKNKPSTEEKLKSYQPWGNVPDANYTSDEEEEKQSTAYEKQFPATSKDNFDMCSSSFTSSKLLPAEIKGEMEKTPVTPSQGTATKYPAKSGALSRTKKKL
DYRK1A inh – rat Dyrk1A kinase inhibitors, primary screen, biochemical, single point, plate reader | ADP-Glo luminescence, NFATc1 peptide | inhibition, % at 12.5 µM | 310,000 tested, 0.43% active | AID 504441, 2011; in the data active means inhibition above about 50%;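 further: plate controls were vehicle with enzyme for no effect and no enzyme for full effect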
CDK5 inh – inhibitors of human CDK5/p35 kinase, primary screen, biochemical, single concentration. 330,000 tested, 0.01% active. AID 488839, 2010. Cyclin-dependent kinase 5 (Homo sapiens) + Cyclin-dependent kinase 5 activator 1 (Homo …. Recombinant CDK5/p35, ADP-Glo luminescence, 60 min. inhibition, % at 10 µM;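 active means highest replicate inhibition of at least 50% and at least 75% of replicates reaching 50%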;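 further: plate controls were DMSO neutral control for no effect and GW8510 at 10 µM for full effect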
Dyrk1A artifact – ADP-Glo luciferase interference without Dyrk1A, dose response, artefact control for Dyrk1A inhibitor project, biochemical, luminescence, cherry-pick, set 02 | ADP-Glo luciferase artifact assay, no Dyrk1A | AID 588348, 2011 | shares compounds with DYRK1A inh | AC50, µM (top dose mostly 12 µM), for the others: at the top dose activity change, negative = inhibition | 1,300 tested, under 10 active;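 active means fitted half-maximal dose AC50 no more than ten times the top valid tested dose, with luminescence dropping as dose rises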
* marks the source's active call; other numbers are inactive results; x = not tested or not shown. This excerpt belongs to a sample that is enriched for hits.

SMILES | GSK3beta inhib | GSK3A inh | STK33 kinase inh | DYRK1A inh | CDK5 inh | Dyrk1A artifact
CC[C@@]1(C(=O)OC)N[C@H](CN(C)S(=O)(=O)c2ccc(OC(F)(F)F)cc2)[C@@H]2C(=O)N(C)C(=O)[C@@H]21 | x | x | x | 2.2 | 2.5 | x
CC(C)(C)N=Cc1c(O)ccc2oc3c(c12)CCCC3 | 2.7 | -1.7 | 0.2 | -0.6 | -0.9 | x
Cc1nc(SCC(=O)NCC2CCCO2)c2c3c(sc2n1)CCCC3 (centres undefined) | x | -3.6 | 0.4 | 7.7 | 0.5 | x
CC1CCN(c2ncnc3nc[nH]c23)CC1 | -6.2 | 17.8 | 17.2 | 80.9* | 2.4 | 7.9%
Cc1nc(NC(=O)c2ccccc2)sc1-c1csc(NCc2ccco2)n1 | -3.0 | x | x | 66.6* | 1.3 | 7.3%
COc1ccccc1C/C(N)=N/OC(=O)c1ccco1 | 1.9 | x | -1.0 | 1.8 | 0.0 | x
O=C(Nc1cccc(-c2nc3ncccc3o2)c1)c1cc2ccccc2o1 | 1.0 | -1.6 | 1.6 | 56.1* | 0.3 | 7.7%
O=C(COc1ccc2ccc(=O)oc2c1)N1CCc2ccccc21 | 0.2 | 0.6 | -1.5 | 6.2 | 1.4 | x
COc1ccc(CN(C)C(=O)/C=C/c2ccc(S(=O)(=O)N3CCCCCC3)cc2)cc1 | x | 3.4 | -1.6 | -3.5 | -1.3 | x
OC1CCN(c2ncnc3nc[nH]c23)CC1 | 2.3 | 22.9 | 4.1 | 12.9 | 1.6 | x
CN(C)CCNc1ccc(CO)c2oc3ccc(O)cc3c(=O)c12 | x | x | x | 52.4* | 1.0 | 6.2%
O=C(O)c1ccc2c(c1)S(=O)(=O)c1cc(Cl)ccc1C2=O | x | 74.4* | -1.6 | 65.5* | -1.3 | 7.5%
CC(C)c1cc(C(C)C)c(S(=O)(=O)N2c3ccccc3[C@]3(Br)C[C@H]4C(=O)N[C@@H](Cc5ccccc5)C(=O)N4[C@H]23)c(C(C)C)c1 | 0.0 | x | x | x | x | x
CCOC(=O)c1ccc2ncc(C(=O)OCC)c(Nc3ccc(N4CCOCC4)cc3)c2c1 | -15.6 | 23.7 | 4.2 | 65.2* | 2.1 | 6.3%
COc1ccc2c(c1)CCc1sc(NC(=O)c3ccco3)nc1-2 | -6.9 | -1.0 | 1.6 | 67.5* | 1.8 | 7.1%
FC(F)(F)c1ccc(C2Nc3cccc4cccc(c34)N2)cc1 | x | x | x | 6.9 | 1.6 | x
Oc1ccc(/C=N/Nc2cccc(Cl)n2)c(O)c1 | -0.7 | 3.8 | 4.3 | 20.5 | 0.5 | x
COc1ccc2c(c1OC)C(=O)OC2C1c2c(cc3c(c2OC)OCO3)CCN1C (centres undefined) | 3.7 | -2.5 | 0.4 | 7.3 | 1.6 | x
COc1ccccc1N=c1oc2cc(O)ccc2cc1C(N)=O | 2.1 | 61.0* | 36.8* | 92.8* | 7.1 | 7.0%
CC(C)Sc1nnc(-c2ccc(S(=O)(=O)N3CCOCC3)cc2)n1C | -1.4 | 1.6 | -0.3 | 1.7 | -0.4 | x
CSc1nc(SCC(=O)NCc2ccco2)c2c3c(sc2n1)CN(C)CC3 | -34.6 | -0.4 | -1.3 | 63.0* | -0.1 | 8.0%
CCc1cc(C(=O)N2CCCC(N3CCN(c4cccc(C(F)(F)F)c4)CC3)C2)n(C)n1 (centres undefined) | 1.0 | 0.0 | -1.6 | -2.4 | 0.6 | x
COc1ccc(OCCCC(=O)Nc2cc(S(=O)(=O)N3CCCCC3)ccc2OC)cc1 | x | 0.0 | -2.9 | -0.9 | 0.0 | x
OCCN1CCN(c2nc(-c3ccccc3O)nc3ccccc23)CC1 | -2.8 | 4.8 | 39.9* | 19.4 | 3.2 | x
Cc1ccc(CCNC(=O)C2CCN(S(=O)(=O)c3cccc4nonc34)CC2)cc1 | 14.2 | -0.7 | -1.7 | 56.9* | -0.1 | 11.2%
SMILES | GSK3beta inhib | GSK3A inh | STK33 kinase inh | DYRK1A inh | CDK5 inh | Dyrk1A artifact
O=C(COC(=O)c1cccs1)c1ccc2c(c1)OCCO2 | 1.5 | 12.8 | 9.6 | 13.4 | 11.3 | x
CCOc1cc(-c2nc3ccccc3s2)ccc1O | 4.0 | -0.8 | -0.2 | 58.2* | 0.9 | 7.6%
COc1ccc(/C=C(/C(=O)c2cccs2)N2C=CC=CC2=C(C#N)C#N)cc1 | 3.2 | x | x | 63.9* | 0.4 | 8.0%
CC(=O)Nc1cccc(NC(=O)c2cc3ccccc3o2)c1 | -0.8 | -1.0 | 5.2 | 52.5* | 2.3 | 3.9%
c1ccc2c(-c3nc(C4CCCCC4)no3)cc(-c3ccncc3)nc2c1 | 0.1 | -1.0 | -0.1 | 71.6* | 0.5 | 7.6%
COc1ccc2nc(Cl)cc(Cl)c2c1 | 2.7 | -2.6 | 0.1 | -5.2 | -1.5 | x
Cn1cc(C(=O)N2CCc3ccccc32)cn1 | -3.5 | 0.3 | 0.7 | -6.4 | -1.1 | x
Cc1cc(/C=N/Nc2ccc([N+](=O)[O-])cn2)c(C)n1-c1ccccc1 | 3.6 | -1.6 | -1.3 | 5.5 | 0.4 | x
Oc1ccccc1N=Cc1c(O)ccc2ccccc12 | 0.4 | x | x | -0.9 | 0.4 | x
N=c1ncn(Cc2ccccc2)c2nc(SCCOc3ccccc3)[nH]c12 | 0.7 | -1.3 | -0.1 | 1.4 | -0.6 | x
CCCCOc1cccc(C(=O)NC(=S)Nc2ccc(Cl)c(C(=O)O)c2)c1 | -1.6 | -4.3 | -1.5 | 66.2* | 0.7 | 10.8%
CCN1CCN(Cc2ccc(NC(=O)c3ccc(C)c(NC(=O)c4csc(-c5ccncc5)n4)c3)cc2C(F)(F)F)CC1 | -0.9 | 0.9 | 5.4 | 68.2* | -2.9 | 6.3%
Cc1ccc(S(=O)(=O)NC(C)C(=O)OCC(=O)N(C)c2ccccc2)cc1 (centres undefined) | x | -2.4 | 1.2 | x | 0.2 | x
CCn1c(SCC(=O)Nc2ccc(F)cc2)nnc1C1CC1 | 2.0 | 1.1 | -0.9 | 9.2 | -1.5 | x
CN(C)CCNc1ccc(CO)c2sc3ccc(O)cc3c(=O)c12 | x | x | x | 76.7* | 1.4 | 7.3%
Cc1cccc(CNc2ncnc3ccc(-c4ccoc4)cc23)c1 | x | -2.7 | 0.4 | 65.7* | 6.2 | 14.1%
COc1ccc(NC(=O)Cc2nnc(SCC(=O)NC3=NCCS3)n2C)cc1 | -4.1 | -2.5 | -1.1 | -2.0 | -0.1 | x
Cc1nnc2c3ccccc3c(-c3cccs3)nn12 | -15.2 | x | x | 60.4* | -0.8 | 7.4%
Oc1ccc(-c2nc(-c3ccc(O)c(O)c3)cs2)cc1 | 3.7 | 31.4 | 18.8 | 71.6* | 28.5 | 7.4%
COc1ccc2cc3cc(C(=O)NCCCN4CCOCC4)oc3nc2c1 | -3.3 | 3.1 | 0.5 | 57.6* | 0.2 | 9.1%
CC[C@@](C)(NS(=O)(=O)OCC(Cl)(Cl)Cl)c1ccccc1 | 0.0 | -0.1 | 0.1 | 56.8* | 2.2 | 6.3%
Cc1cc(O)c(CN(C)C)c2c1C(=O)/C(=C/c1ccco1)O2 | -11.8 | 19.1 | 6.6 | 9.7 | 0.2 | x
N#Cc1ccc(CSc2nnc(-c3ccncc3)o2)cc1 | -0.3 | 17.0 | 2.1 | 2.4 | -2.0 | x
COc1ccc(N=Nc2c(C)n[nH]c2C)cc1 | 0.1 | 7.4 | 11.7 | 52.2* | 1.2 | 9.0%
O=c1c(/C=N/O)c(Nc2ccccc2)nc2ccccn12 | 2.0 | 1.8 | 57.1* | x | -0.9 | x
CCC1(CC)NC(=O)N(CC(=O)Nc2sc3c(c2C(N)=O)CCC3)C1=O | -8.9 | 28.0 | 0.6 | 65.5* | 4.3 | 2.0%
